Screening data (PubChem)
Rows were chosen to be rich in hits. Some 1% of all compounds tested hit in one or more screens of this group.
ERp5 block: inhibitors of ERp5-driven insulin aggregation, primary screen, biochemical, turbidity, absorbance 650 nm, single point | 90 min | inhibition, % at 9.99 µM | hit rate 0.05% among 350,000;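 active = mean replicate inhibition above about 25%, with every replicate also reaching it, limit read from the data, passing the limit was not always enough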
Target sequence (Q15084 whole entry, looked up): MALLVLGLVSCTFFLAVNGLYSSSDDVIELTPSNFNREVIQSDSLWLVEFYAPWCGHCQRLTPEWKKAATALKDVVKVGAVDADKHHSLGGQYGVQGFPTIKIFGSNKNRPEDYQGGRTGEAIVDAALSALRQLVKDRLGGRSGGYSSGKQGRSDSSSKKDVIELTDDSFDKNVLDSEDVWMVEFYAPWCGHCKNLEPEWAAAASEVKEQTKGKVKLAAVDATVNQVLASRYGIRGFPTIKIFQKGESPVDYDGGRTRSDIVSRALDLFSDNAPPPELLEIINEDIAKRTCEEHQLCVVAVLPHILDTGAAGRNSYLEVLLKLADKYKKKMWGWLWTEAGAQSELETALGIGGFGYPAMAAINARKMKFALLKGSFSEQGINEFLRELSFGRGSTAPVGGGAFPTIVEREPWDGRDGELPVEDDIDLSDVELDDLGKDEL
IMP-1 inh-1: IMP-1 metallo-beta-lactamase inhibitors, primary screen, biochemical, epi-absorbance readout, Pseudomonas aeruginosa enzyme | metallo-beta-lactamase IMP-1 (Pseudomonas aeruginosa) | purified IMP-1, nitrocefin hydrolysis, epi-absorbance fluorescence | inhibition, % at 5.6 µM | hit rate 0.45% among 290,000 | AID 1556, 2009;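 active = inhibition above the mean plus 3 SD of all compounds in the same screening run, cut at about 4.5% in these data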
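System – purified recombinant IMP-1 beta-lactamase · Input – IMP-1 dispensed at 0.2 nM · Timing – 15 min preincubation plus 25 min reaction at 25 °C · Signal – Epi-absorbance fluorescence, 480 nm excitation, 530 nm emission · Measure – percent IMP-1 inhibition derived from blank-referenced optical density · Controls – Enzyme-plus-DMSO low control, enzyme-free DMSO high control · Replication – singlicate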
PvdQ acylase: P. aeruginosa PvdQ acylase inhibitors, primary screen, biochemical, fluorescence, plate reader and imaging, single point | PvdQ acylase [Pseudomonas aeruginosa LESB58] | purified PvdQ acylase | inhibition, % at 10 µM | hit rate 0.063% among 340,000 | AID 488965, 2010; in the data active = inhibition above about 30%, passing the limit was not always enough
PDI inh: inhibitors of human PDI, primary screen, biochemical, turbidity, single point, plate reader. Protein disulfide-isomerase (Homo sapiens), P07237. hit rate 0.052% among 350,000. inhibition, % at 10 µM. PDI insulin aggregation turbidity, A650, 90 min;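 active = mean inhibition across replicates of 30% or more, whatever share of single replicates reach that level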
VIM-2 inhibitor: VIM-2 metallo-beta-lactamase inhibitors, primary screen, biochemical, epi-absorbance readout, Pseudomonas aeruginosa enzyme; purified VIM-2, nitrocefin hydrolysis, epi-absorbance fluorescence; hit rate 0.89% among 290,000; inhibition, % at 5.6 µM;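 active = inhibition above the mean of all tested compounds plus 3 SD, cutoff set per screening run, cut at about 7.5% in these data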;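 also: red hydrolysis product quenches plate fluorescence so inhibitors raise well fluorescence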
PglD inh: C. jejuni PglD acetyltransferase inhibitors, primary screen, biochemical, DTNB colorimetric, single point | inhibition, % at 12.5 µM | AID 602405, 2012 | purified PglD enzyme, DTNB colorimetric CoA detection | hit rate 0.098% among 360,000 | UDP-N-acetylbacillosamine N-acetyltransferase PglD (Campylobacter jejuni); in the data active = inhibition above about 16%, passing the limit was not always enough
IMP-1 inh-2: IMP-1 metallo-beta-lactamase inhibitors, confirmation, selectivity assay for selective VIM-2 inhibitor project, biochemical, epi-absorbance readout, triplicate; shares compounds with VIM-2 inhibitor; purified IMP-1, nitrocefin hydrolysis, epi-absorbance fluorescence; inhibition, % at 5.6 µM; 1,300 tested, under 10 active; AID 1856, 2009; call rule not given here
VIM-2 FRET inh: VIM-2 inhibitors in FRET format, confirmation, artefact control for selective VIM-2 inhibitor project, biochemical, epi-absorbance artifact exclusion. shares compounds with VIM-2 inhibitor. purified VIM-2, CCF2 FRET substrate hydrolysis. inhibition, % at 5.6 µM. hit rate 23% among 1,300;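 active = inhibition above the mean of all tested compounds plus 3 SD, cut at about 19% in these data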
TEM-1 counter-1: TEM-1 serine beta-lactamase inhibitors, counter-screen for VIM-2 inhibitor project, biochemical, epi-absorbance, HTS | inhibition, % at 5.6 µM | Purified TEM-1, nitrocefin hydrolysis, epi-absorbance fluorescence | AID 1866, 2009 | hit rate 3% among 1,300 | shares compounds with VIM-2 inhibitor;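 active = inhibition above that campaign's mean inhibition plus 3 SD, cut at about 0.46% in these data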
Target sequence (P62593 whole entry, looked up): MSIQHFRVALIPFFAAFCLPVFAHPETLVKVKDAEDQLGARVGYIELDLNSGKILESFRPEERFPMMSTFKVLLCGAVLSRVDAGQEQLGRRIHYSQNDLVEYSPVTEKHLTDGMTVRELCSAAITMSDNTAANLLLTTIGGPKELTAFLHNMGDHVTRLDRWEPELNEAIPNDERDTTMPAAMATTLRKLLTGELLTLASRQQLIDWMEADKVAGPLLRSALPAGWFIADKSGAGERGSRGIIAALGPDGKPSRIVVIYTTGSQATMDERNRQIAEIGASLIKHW
VIM-2 confirm 2: VIM-2 metallo-beta-lactamase inhibitors, confirmation, biochemical, epi-absorbance, hits shared with IMP-1 screen. shares compounds with VIM-2 inhibitor. purified VIM-2, nitrocefin hydrolysis. inhibition, % at 5.6 µM. hit rate 96% among 1,300;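 active = inhibition of the VIM-2 beta-lactamase enzyme above about 11% from the earlier first-round screen, limit read from the data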
VIM-2 confirm: P. aeruginosa VIM-2 enzyme inhibition – biochemical, epi-absorbance, HTS, confirmation; hit rate 73% among 200; inhibition, % at 5.6 µM; shares compounds with IMP-1 inh-1; AID 1860, 2009; purified VIM-2 enzyme, nitrocefin absorbance; in the data active = inhibition above about 8%
TEM-1 counter-2: Serine beta-lactamase TEM-1 inhibition, biochemical epi-absorbance counter-screen for IMP-1/VIM-2 inhibitor program; AID 2184, 2009; inhibition, % at 5.6 µM; shares compounds with IMP-1 inh-1; hit rate 50% among 200; TEM-1 beta-lactamase, nitrocefin absorbance inhibition; in the data active = inhibition above about 0.66%
IMP-1 confirm: IMP-1 metallo-beta-lactamase inhibitors, confirmation, biochemical, epi-absorbance, hits shared with VIM-2 screen. shares compounds with IMP-1 inh-1. purified IMP-1 enzyme, absorbance substrate hydrolysis. inhibition, % at 5.6 µM. hit rate 60% among 200. AID 2189, 2009; in the data active = inhibition above about 4.9%
Hits are given with their value.

How did CC(Oc1cc2oc(=O)c3c(c2cc1Cl)CCC3)C(=O)NC1CC(C)(C)NC(C)(C)C1 (stereo unspecified) do in these assays?
IMP-1 inh-1: inactive; PvdQ acylase: inactive; PDI inh: inactive; VIM-2 inhibitor: 25; PglD inh: inactive; IMP-1 inh-2: inactive; VIM-2 FRET inh: inactive; TEM-1 counter-1: inactive; VIM-2 confirm 2: 35

What do the screens show for `CCOc1ccc(CNC(=O)C2Cc3cc(S(=O)(=O)N4CCCC4)ccc3N2C(C)=O)cc1` (stereo unspecified)?
ERp5 block: inactive; IMP-1 inh-1: inactive; PvdQ acylase: inactive; PDI inh: inactive; VIM-2 inhibitor: 25.4; PglD inh: inactive; IMP-1 inh-2: inactive; VIM-2 FRET inh: inactive; TEM-1 counter-1: inactive; VIM-2 confirm 2: inactive

What do the screens show for `O=C(C[C@@H]1CC[C@@H]2[C@H](COC[C@H](O)CN2C(=O)Nc2ccc(Cl)c(Cl)c2)O1)NCc1ccc(F)cc1`?
ERp5 block: inactive; PglD inh: inactive

How did O=C1/C(=C/c2ccco2)SC(=S)N1C1CCS(=O)(=O)C1 (stereo unspecified) do in these assays?
ERp5 block: inactive; IMP-1 inh-1: inactive; PvdQ acylase: inactive; PDI inh: inactive; VIM-2 inhibitor: inactive

What do the screens show for `O=C(C[C@@H]1C=C[C@H](NC(=O)c2ccc(F)cc2)[C@@H](CO)O1)NCCc1ccccc1`?
ERp5 block: inactive; PglD inh: inactive

What do the screens show for `COc1ccc(NC(=O)N(C)C[C@H]2Oc3ccc(NS(=O)(=O)c4ccc(F)cc4)cc3C(=O)N([C@H](C)CO)C[C@H]2C)cc1`?
ERp5 block: inactive; PglD inh: inactive

How did COc1ccc(/C=C/c2cccc[n+]2C)c(O)c1 do in these assays?
ERp5 block: inactive; IMP-1 inh-1: inactive; PvdQ acylase: inactive; PDI inh: inactive; VIM-2 inhibitor: inactive; PglD inh: inactive

How did Cc1nn(-c2ccc(F)cc2)c(Cl)c1/C=C(\CC(=O)O)c1nc2ccccc2s1 do in these assays?
IMP-1 inh-1: 7.9; PvdQ acylase: inactive; PDI inh: inactive; VIM-2 inhibitor: 32; PglD inh: inactive; VIM-2 confirm: 34; TEM-1 counter-2: inactive; IMP-1 confirm: inactive

What do the screens show for `CN1CCN(C(=O)c2ccc(-c3ccccc3)cc2)CC1`?
ERp5 block: inactive; IMP-1 inh-1: inactive; PvdQ acylase: inactive; PDI inh: inactive; VIM-2 inhibitor: inactive; PglD inh: inactive

What do the screens show for `C[C@H](CO)N1C[C@H](C)[C@@H](CN(C)C(=O)Nc2ccccc2)Oc2ccc(NC(=O)Nc3ccc(C(F)(F)F)cc3)cc2CC1=O`?
ERp5 block: inactive; PglD inh: inactive

How did S=c1[nH]nc(C2CC2)n1Cc1ccccc1 do in these assays?
ERp5 block: inactive; IMP-1 inh-1: inactive; PvdQ acylase: inactive; PDI inh: inactive; VIM-2 inhibitor: 47; IMP-1 inh-2: inactive; VIM-2 FRET inh: 75; TEM-1 counter-1: inactive; VIM-2 confirm 2: 61

How did C[C@@H]1CN([C@@H](C)CO)C(=O)c2cc(C#CCN(C)C)cnc2O[C@@H]1CN(C)Cc1cccc(F)c1 do in these assays?
PglD inh: inactive

Results for CC(C)C#Cc1ccc([C@@H]2[C@H]3CN(C(=O)Cc4ccccc4)CC(=O)N3[C@H]2CO)cc1 ?
ERp5 block: inactive

How did CN(C)CCN1CCc2ccccc21 do in these assays?
IMP-1 inh-1: inactive; PvdQ acylase: inactive; PDI inh: inactive; VIM-2 inhibitor: 23; PglD inh: inactive; IMP-1 inh-2: inactive; VIM-2 FRET inh: inactive; TEM-1 counter-1: inactive; VIM-2 confirm 2: 11

Results for CN(C)CCNS(=O)(=O)c1ccc(N2CCN(c3ccc(F)cc3)CC2)c([N+](=O)[O-])c1 ?
ERp5 block: inconclusive; IMP-1 inh-1: inactive; PvdQ acylase: inactive; PDI inh: inactive; VIM-2 inhibitor: 15.3; IMP-1 inh-2: inactive; VIM-2 FRET inh: 33.5; TEM-1 counter-1: inactive; VIM-2 confirm 2: 24.4

How did C/C(=N\Nc1ncnc2sc(C)c(C)c12)c1ccccn1 do in these assays?
ERp5 block: inactive; IMP-1 inh-1: 12.7; PvdQ acylase: inactive; PDI inh: inactive; VIM-2 inhibitor: 13.7; PglD inh: inactive; VIM-2 confirm: 38.3; TEM-1 counter-2: 7.1; IMP-1 confirm: inactive

Results for CCOC(=O)c1[nH]c2ccc(OC)cc2c1NC(=O)c1ccccc1C(=O)O ?
ERp5 block: inactive; IMP-1 inh-1: inactive; PvdQ acylase: inactive; PDI inh: inactive; VIM-2 inhibitor: inactive

How did Cn1nc(-c2ccc(OCC(N)=O)cc2)c2ccccc2c1=O do in these assays?
IMP-1 inh-1: inactive; PvdQ acylase: inactive; PDI inh: inactive; VIM-2 inhibitor: 13; IMP-1 inh-2: inactive; VIM-2 FRET inh: inactive; TEM-1 counter-1: inactive; VIM-2 confirm 2: 30

How did CCN1CCN(c2ccc(NC(=O)c3cc(OC)c(OC)c(OC)c3)cc2)CC1 do in these assays?
ERp5 block: inactive; IMP-1 inh-1: inactive; PvdQ acylase: inactive; PDI inh: inactive; VIM-2 inhibitor: 23.7; PglD inh: inactive; IMP-1 inh-2: inactive; VIM-2 FRET inh: inactive; TEM-1 counter-1: inactive; VIM-2 confirm 2: 37.5

Results for Clc1ccc(C2=C3CCCCn4c(-c5ccccc5)c[n+](c43)C2)cc1 ?
IMP-1 inh-1: inactive; PvdQ acylase: inactive; PDI inh: inactive; VIM-2 inhibitor: 18; PglD inh: inactive; IMP-1 inh-2: inactive; VIM-2 FRET inh: inactive; TEM-1 counter-1: inactive; VIM-2 confirm 2: inactive
